Measured values reported in PMC4062594 (Nature chemical biology, 2014).
“Also recorded” adds a separate entry of the source.

How the values were obtained:
PTP1B = target: T1, PTP1B (Homo sapiens, UniProt P18031); assay: PTP assay with DiFMUP, MSI-1459 versus MSI-1436; type: biochemical; conditions: DiFMUP 10 uM, compound 0-10 μM
T1 sequence (P18031 1-435): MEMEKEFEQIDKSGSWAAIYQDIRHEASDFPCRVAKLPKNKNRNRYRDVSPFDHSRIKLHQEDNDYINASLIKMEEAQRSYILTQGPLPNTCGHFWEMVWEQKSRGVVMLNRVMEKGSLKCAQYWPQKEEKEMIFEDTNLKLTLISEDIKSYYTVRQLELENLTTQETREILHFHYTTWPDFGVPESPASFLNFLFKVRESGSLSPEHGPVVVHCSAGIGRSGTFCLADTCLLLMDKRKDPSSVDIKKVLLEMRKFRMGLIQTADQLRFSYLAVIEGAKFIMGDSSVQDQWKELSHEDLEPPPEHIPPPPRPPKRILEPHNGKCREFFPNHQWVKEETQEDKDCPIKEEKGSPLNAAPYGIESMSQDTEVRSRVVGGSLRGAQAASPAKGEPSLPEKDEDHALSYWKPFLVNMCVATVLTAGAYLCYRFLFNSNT

[1] = target: T2, PTP1B in tumor lysates from NDL2 mice (Mus musculus, UniProt P35821); assay: Binding assay with bead-immobilized compound in tumor lysates; conditions: confirmed by immunoblotting
T2 sequence (P35821 1-432): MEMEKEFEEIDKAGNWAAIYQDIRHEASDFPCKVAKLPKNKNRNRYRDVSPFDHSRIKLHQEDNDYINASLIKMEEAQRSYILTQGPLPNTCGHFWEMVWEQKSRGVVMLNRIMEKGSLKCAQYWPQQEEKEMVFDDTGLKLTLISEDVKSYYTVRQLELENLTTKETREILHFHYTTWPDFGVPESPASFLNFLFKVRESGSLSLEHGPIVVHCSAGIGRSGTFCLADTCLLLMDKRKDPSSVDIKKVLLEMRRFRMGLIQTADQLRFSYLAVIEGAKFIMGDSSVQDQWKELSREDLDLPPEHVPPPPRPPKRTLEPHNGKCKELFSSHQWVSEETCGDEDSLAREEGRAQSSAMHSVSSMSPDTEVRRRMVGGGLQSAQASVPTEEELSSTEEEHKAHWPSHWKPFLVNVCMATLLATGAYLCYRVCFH
How it was run: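 Test compound was coupled through its primary amine to NHS-activated magnetic beads (1 mM, 100 mM triethylamine, 8 h, 4°C), and free NHS groups were blocked with 0.8 M aminoethanol. Beads were incubated with 0–1 mg NDL2 tumour lysate protein and washed. Bound protein was eluted by heat in SDS sample buffer, run on 10% SDS-PAGE and identified by immunoblotting. Beads carrying a related amine compound served as negative control.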

retention of 50 kDa band (PTP1B) by compound beads [1]: not bound
Substance: 3β-spermine, 5α, cholenic acid methyl ester [MSI-1459]
inhibition of PTP1B (PTP1B): does not inhibit PTP1B; also recorded: poor inhibitory potency
